# The list is not random: actives were taken first. Their share in the collection is about 3.7%.
# KCNK3 block: human KCNK3 channel inhibition, primary screen | CHO-KCNK3 thallium flux, FluxOR fluorescence; active compounds read low | B-score at 10 µM | hit rate 0.84% among 340,000 | O14649 | AID 602410;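 active means B-score under library mean minus 4 SD, starting fluorescence ratio at most library mean plus 5 SD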;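 further: more negative B-score means stronger inhibition of thallium flux through KCNK3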
# KCNQ1 act: potentiates or activates the human KCNQ1 potassium channel | hit rate 0.35% among 310,000 | B-score at 10 µM | CHO-K1 KCNQ1, thallium flux FluxOR fluorescence; active compounds read high | AID 2648 | P51787;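 active means fluorescence ratio B-score, a plate-corrected score, at least three library SD, with initial intensity B-score within 5 SD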
# Target sequence (P51787 whole entry, looked up): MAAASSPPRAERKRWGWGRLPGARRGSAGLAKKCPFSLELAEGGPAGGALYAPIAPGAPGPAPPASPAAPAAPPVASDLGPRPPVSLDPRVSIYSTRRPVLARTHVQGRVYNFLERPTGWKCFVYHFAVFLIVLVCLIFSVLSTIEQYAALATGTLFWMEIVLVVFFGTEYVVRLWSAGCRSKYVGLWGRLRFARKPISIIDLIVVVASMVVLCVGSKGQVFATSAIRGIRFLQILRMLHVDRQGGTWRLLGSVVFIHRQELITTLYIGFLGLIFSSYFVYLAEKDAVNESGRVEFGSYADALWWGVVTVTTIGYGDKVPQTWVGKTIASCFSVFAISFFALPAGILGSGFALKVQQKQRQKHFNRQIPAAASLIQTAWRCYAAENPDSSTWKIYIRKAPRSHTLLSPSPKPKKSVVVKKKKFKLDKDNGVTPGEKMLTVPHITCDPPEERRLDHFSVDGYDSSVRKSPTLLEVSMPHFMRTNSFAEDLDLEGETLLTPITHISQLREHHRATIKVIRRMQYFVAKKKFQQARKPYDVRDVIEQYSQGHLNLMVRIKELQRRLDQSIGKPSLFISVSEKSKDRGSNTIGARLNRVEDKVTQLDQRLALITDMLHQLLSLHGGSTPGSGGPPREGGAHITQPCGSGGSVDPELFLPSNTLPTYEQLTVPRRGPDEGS
#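 assay system = CHO-K1 cells stably expressing KCNQ1 | medium = assay buffer, equal DMSO in all wells | timing = 37 °C overnight plating, 90-min dark dye load, 20-min compound pretreatment | measured by = kinetic FluxOR thallium fluorescence, 10-s 1-Hz baseline, 110-s post-stimulus read | measure = fluorescence change relative to baseline, converted to B score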
# hERG rescue: hERG (human) protection from proarrhythmic block; activation (rescue from dofetilide block), less the hit threshold, % at 10 µM; CHO-hERG, FluxOR thallium flux, dofetilide IC70 present; hit rate 0.51% among 310,000; Q12809;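 active means activation above the mean of controls blocked by dofetilide plus 5 SD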;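 further: thallium influx through hERG after potassium depolarization seen as dye fluorescence rise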
# Kir21 block: Kir2.1 (mouse) channel inhibition; AID 1672; P35561; B-score at 10 µM; HEK293-Kir2.1, FluxOR thallium flux fluorescence; active compounds read low; hit rate 0.85% among 310,000;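 active means fluorescence ratio B-score at or below minus 3 SD of library scores, with starting-brightness B-score within 2 SD, cut at about -4.2 in these data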;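 further: channel flux triggered by added potassium and thallium sulfate stimulus; B-score of peak minus minimum fluorescence over baseline after thallium stimulus; more negative B-score means stronger Kir2.1 block with less thallium influx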
# KCNQ1 block: blocks the human KCNQ1 potassium channel | AID 2642 | CHO-K1 KCNQ1, FluxOR thallium flux fluorescence; active compounds read high | B-score at 10 µM | hit rate 1.3% among 310,000;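 active means compounds whose thallium flux B-score, printed positive for inhibition, exceeds three library SD while starting fluorescence stays within three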;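 further: channel opened by potassium depolarization with thallium stimulus after 20 min compound exposure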
# KCNK9 block: blocks the human KCNK9 two-pore domain potassium channel | Q9NPC2 | HEK293 KCNK9, FluxOR thallium flux fluorescence; active compounds read low | B-score at 10 µM | hit rate 1.2% among 310,000;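 active means ratio B-score over 3 SD below the library mean, with starting fluorescence within 5 SD of its mean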;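 further: negative B-score means less thallium flux so channel inhibition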
# An asterisk follows results filed as active; i = inactive; nt = not tested or not shown.
SMILES,KCNK3 block,KCNQ1 act,hERG rescue,Kir21 block,KCNQ1 block,KCNK9 block
CC(=O)c1sc(NC(=O)C2(F)C(F)(F)C(F)(F)C(F)(F)C(F)(F)C2(F)F)nc1C,i,nt,nt,nt,nt,nt
N#Cc1c2c(c[nH]c1=O)CCN2Cc1ccccc1,i,i,-6.7,-0.36,i,i
COc1ccc(CCNC(=O)CN2C(=O)COc3ccc(S(=O)(=O)N4CCCC4)cc32)c(OC)c1,i,i,-6.8,0.18,i,i
CC1CC(C)CN(C(=O)c2ccc(C#N)cc2)C1 (configuration not stated),i,i,-5.6,-2.05,i,i
OC(CNCc1ccccc1)Cn1ccc2ccccc21 (configuration not stated),i,i,-3.8,-5.15*,i,i
O=C(O)c1nn(-c2ccccc2)ccc1=O,i,i,-7.0,0.68,i,i
O=C(NC(=S)Nc1nc2c(ccc3ccccc32)s1)c1cccs1,i,9*,0.2,0.65,i,i
CC(CCc1ccccc1)NC(=O)CNC(=O)N1CC(=O)Nc2ccccc21 (configuration not stated),i,i,-5.1,-0.5,i,i
COc1ccc([N+](=O)[O-])cc1NC(=O)C(C)c1ccccc1 (configuration not stated),i,i,-0.2,0.68,i,i
CCc1nc(SCC(=O)Nc2cc(OC)ccc2OC)c2c(C)c(C)sc2n1,i,i,-5.7,-0.5,i,-6.62*
Cc1[nH][nH]c(=O)c1C(c1ccc(-c2ccc(C(=O)O)cc2)o1)c1c(C)[nH][nH]c1=O,i,nt,nt,nt,nt,nt
COc1ccc(OC)c(NC(=O)c2c(NC(=O)c3ccco3)sc3c2CCC3)c1,nt,i,-9.1,0.77,i,-7.54*
Cc1sc2ncnc(NC3CCN(Cc4ccccc4)CC3)c2c1C,i,i,-27.6,-5.49*,i,i
COc1ccccc1/C=C(/C(=O)OCC(=O)Nc1ccccc1C)c1ccccc1,i,i,-7.6,-1.59,8*,-7.02*
O=C(c1ccc(OC2CCN(CCc3ccccc3)CC2)cc1)N1CCCC(CO)C1 (configuration not stated),i,i,-15.7,0.38,i,i
CC(OC(=O)/C(C#N)=C/c1ccc(N(C)C)cc1)C(=O)N(C)c1ccccc1 (configuration not stated),i,i,-16.4,-2.17,8*,i
Cc1nn(C(C)C(=O)N/N=C/c2ccc(N(C)C)cc2)c(C)c1[N+](=O)[O-] (configuration not stated),i,i,0.3,-1.39,i,-7.86*
C=C(CN(C)C)C(=O)c1ccc2c(c1)OCO2,i,nt,nt,nt,nt,nt
S=C(NNc1ccnc2cc(Cl)ccc12)Nc1ccccc1Cl,i,i,-15.6,1.18,8*,i
O=C(NC(=S)Nc1ccc(CN2CCOCC2)cc1)c1ccc(-c2cccc(Cl)c2)o1,i,20*,-2.5,3.09,i,i
Cc1[nH]n(-c2ncc(-c3ccccc3)s2)c(=O)c1C(c1ccc(Br)cc1)C(C#N)C#N (configuration not stated),i,i,-11.2,-5.63*,i,i
CCOC(=O)c1cc([N+](=O)[O-])sc1NC(=O)c1ccc(S(=O)(=O)N2CC3(C)CC2CC(C)(C)C3)cc1 (configuration not stated),i,i,-12.0,1.34,8*,i
O=Cc1ccc(N2N=C(c3ccccc3)CC2c2ccccc2)cc1 (configuration not stated),i,i,-14.1,0.08,8*,i
Cc1ccc(S(=O)(=O)NC(=NCc2ccccc2)c2ccc(F)cc2)cc1,i,i,-2.6,-2.32,i,i
Cc1ccc(NC(=O)CC(O)(C(F)(F)F)C(F)(F)F)cc1,i,i,-6.7,2.65,7*,i
SMILES,KCNK3 block,KCNQ1 act,hERG rescue,Kir21 block,KCNQ1 block,KCNK9 block
Cc1ccc(-c2cc(C(=O)N3CCCc4ccccc43)c3ccccc3n2)cc1,i,i,-5.1,2.08,i,i
COC(=O)C[C@H]1c2cc(C(F)(F)F)ccc2S(=O)(=O)N1Cc1ccccc1,i,i,-11.2,-0.5,i,i
c1ccc(-c2ncnc3nc4n(c23)CCC4)cc1,i,i,-8.1,-0.83,i,i
O=C(O)c1ccccc1-c1ccc(/C=C/c2cc(C(F)(F)F)[nH]c(=O)n2)o1,i,i,-42.5,-14,i,i
Cc1ccccc1OCCCc1c(C)n[nH]c1C,i,i,-6.7,-2.2,i,i
Cc1ccc(C(=O)Nc2ccc3c(c2)OCO3)cc1Cl,i,i,-3.2,0.59,i,i
Cc1nc(Cl)sc1C(=O)Nc1cccc2ccccc12,i,i,-4.0,0.04,i,i
O=C(O)c1ccc(CN2CCCCC2)o1,i,i,5.1*,-0.39,i,i
CCOC(=O)C1=C(Cn2cnc3ccccc32)NC(=O)NC1c1cc(C)ccc1C (configuration not stated),i,i,13.1*,-0.12,i,i
O=C(c1ccoc1)N1CCC2(CC1)Oc1ccc(F)cc1C(=O)C21CC(c2ccc(Cl)cc2)=NO1 (configuration not stated),i,i,-6.0,0.71,i,i
O=C(Oc1ccc(=O)n(-c2ccccc2)n1)c1ccc(F)cc1,i,i,-8.8,-1.21,i,i
CCCCNC(=O)O[C@H]1C[C@@H]2CCN3C(=O)CCC(C)(C)[C@H](C1)[C@H]23,i,i,-4.2,-0.81,i,i
CCCN1CCc2c(sc(NC(=S)NC(=O)c3ccccc3)c2C#N)C1,i,i,-1.9,0.02,i,i
CC(C)CN1CCC(=O)N([C@H](CO)c2ccccc2)CC1,i,i,-6.1,0.07,i,i
N#Cc1ccc(-c2ccc(OCC(=O)NN=Cc3ccncc3)cc2)cc1,i,nt,nt,nt,nt,nt
CC(=O)c1ccccc1C(=O)N1CCCC(N2CCN(Cc3ccc4c(c3)OCO4)CC2)C1 (configuration not stated),i,i,-2.6,-0.22,i,i
O=C(NC(=S)Nc1ccc(N2CCCCC2)cc1)c1cccs1,i,9*,-4.3,2.45,i,i
COc1ccc(C2=NN(c3ccc(C=O)cc3)C(c3ccccc3)C2)cc1 (configuration not stated),nt,i,-3.7,-0.05,6*,i
O=[N+]([O-])c1cccc(/C=C/c2nc3ccc([N+](=O)[O-])cc3[nH]2)c1,i,i,-35.1,0.06,9*,i
CCOC(=O)C1(CCc2ccccc2)CCN(Cc2ccc(C(=O)OC)cc2)CC1,i,i,-15.2,1.47,i,i
CC1CCCCN1CCNC(=O)Cn1nc(-c2ccccc2)ccc1=O (configuration not stated),i,i,2.5,0.24,i,i
CN(C)c1cccc(C(=O)OCC(=O)Nc2ccccc2-c2ccccc2)c1,i,i,-1.0,1.76,i,i
Cc1ccc(CNC(=O)c2ccc3c(=O)[nH]c4c(C(=O)NCC5CCCO5)sc(=S)n4c3c2)cc1 (configuration not stated),i,i,-9.0,-0.13,10*,i

# Screening data from PubChem BioAssay.
